Measurements from ChEMBL document CHEMBL5712089, “Targeting clinical epigenetic reprogramming for chemoprevention of metabolic and viral hepatocellular carcinoma” (Gut, 2021).
Active and inactive are the calls of the source. The rule behind the calls is not given here.

Columns and labels:
Huh-7.5.1 [1] = experiment: Inhibition of Histone acetyltransferase in human Huh7.5.1 cells infected with hepatitis C virus assessed as effect on viral load; type: cell-based
Mus musculus [2] = experiment: Reduction of liver weight in DEN/CDAHFD-induced NASH C57BL/6 mouse model at 50 mg/kg, IP for 5 days a week; type: functional, organism-based; conditions: time 5.0 day
Outline: (§1)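 Male C57BL/6 mice, single IP diethylnitrosamine 35 mg/kg on day 15. From 6 weeks of age fed CDAHFD (60 kcal% fat, 0.1% methionine). From 12 weeks, randomised to IP dosing 5 days/week, drug in 10% (2-hydroxypropyl)-β-cyclodextrin or vehicle alone. Livers harvested at 30 weeks; body weight, liver weight and tumour nodule counts recorded (n=8 per group), with H&E and Sirius red sections; means±SEM, unpaired t-test.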

Mus musculus [3] = experiment: Effect on body weight in DEN/CDAHFD-induced NASH C57BL/6 mouse model at 50 mg/kg, IP for 5 days a week; type: functional, organism-based; conditions: time 5.0 day; outline: as §1
Mus musculus [4] = experiment: Antitumor activity in DEN/CDAHFD-induced NASH C57BL/6 mouse model assessed as decrease in tumor nodules at 50 mg/kg, IP for 5 days a week by hematoxylin and eosin staining based microscopic analysis; type: functional, organism-based; conditions: time 5.0 day; outline: as §1
Mus musculus [5] = experiment: Antitumor activity in DEN/CDAHFD-induced NASH C57BL/6 mouse model assessed as decrease in tumor nodules at 50 mg/kg, IP for 5 days a week by sirus red staining based microscopic analysis; type: functional, organism-based; conditions: time 5.0 day; outline: as §1
Mus musculus [6] = experiment: Antitumor activity in DEN/CDAHFD-induced NASH C57BL/6 mouse model assessed as decrease in number of tumor at 50 mg/kg, IP for 5 days a week; type: functional, organism-based; conditions: time 5.0 day; outline: as §1
Mus musculus [7] = experiment: Reduction of liver fibrosis in DEN/CDAHFD-induced NASH C57BL/6 mouse model assessed as decrease in collagen proportional area at 50 mg/kg, IP for 5 days a week; type: functional, organism-based; conditions: time 5.0 day
Outline: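 Fibrosis was scored as collagen proportional area by quantitative digital analysis of whole-scanned Sirius red-stained liver sections. Sections came from DEN/CDAHFD male C57BL/6 mice harvested at 30 weeks after IP dosing 5 days/week from week 12 (cyclodextrin vehicle), n=3 per group; means±SD.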

Mus musculus [8] = experiment: Reduction of liver fibrosis in DEN/CDAHFD-induced NASH C57BL/6 mouse model assessed as decrease in Acta2 gene expression at 50 mg/kg, IP for 5 days a week by qRT-PCR analysis; type: functional, organism-based; conditions: time 5.0 day
Outline: (§2)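 DEN (35 mg/kg IP, day 15)/CDAHFD-fed male C57BL/6 mice were dosed IP 5 days/week from 12 weeks of age in 10% hydroxypropyl-β-cyclodextrin, or given vehicle. Livers were taken at 30 weeks and hepatic fibrotic and inflammatory gene expression was quantified by qRT-PCR, n=3 per group; means±SD, unpaired t-test.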

Mus musculus [9] = experiment: Reduction of liver fibrosis in DEN/CDAHFD-induced NASH C57BL/6 mouse model assessed as decrease in Col1A gene expression at 50 mg/kg, IP for 5 days a week by qRT-PCR analysis; type: functional, organism-based; conditions: time 5.0 day; outline: as §2
Mus musculus [10] = experiment: Reduction of liver fibrosis in DEN/CDAHFD-induced NASH C57BL/6 mouse model assessed as decrease in Tgf gene expression at 50 mg/kg, IP for 5 days a week by qRT-PCR analysis; type: functional, organism-based; conditions: time 5.0 day; outline: as §2
Mus musculus [11] = experiment: Reduction of liver inflammation in DEN/CDAHFD-induced NASH C57BL/6 mouse model assessed as decrease in Ccl2 gene expression at 50 mg/kg, IP for 5 days a week by qRT-PCR analysis; type: functional, organism-based; conditions: time 5.0 day; outline: as §2
Mus musculus [12] = experiment: Reduction of liver inflammation in DEN/CDAHFD-induced NASH C57BL/6 mouse model assessed as decrease in TNFa gene expression at 50 mg/kg, IP for 5 days a week by qRT-PCR analysis; type: functional, organism-based; conditions: time 5.0 day; outline: as §2
Mus musculus [13] = experiment: Effect on c-Myc expression in DEN/CDAHFD-induced NASH C57BL/6 mouse model at 50 mg/kg, IP for 5 days a week by Western blot analysis; type: functional, organism-based; conditions: time 5.0 day
Outline: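 Liver lysates from control/PBS, vehicle and treated DEN/CDAHFD mice (n=3 each; 30 weeks; IP 5 days/week in 10% hydroxypropyl-β-cyclodextrin) were probed by western blot for c-Myc. Blots from six animals were quantified by densitometry and compared by unpaired t-test.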

Mus musculus [14] = experiment: Decrease in EPCAM gene expression in DEN/CDAHFD-induced NASH C57BL/6 mouse model at 50 mg/kg, IP for 5 days a week by CHIP-qPCR assay; type: functional, organism-based; conditions: time 5.0 day
Outline: (§3)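 ChIP-qPCR on livers of control, DEN/CDAHFD and treated DEN/CDAHFD mice (IP 5 days/week from week 12, harvest at 30 weeks) measured BRD4 recruitment to promoter-enhancer regions of the named genes, using BRD4 antibody against an IgG control. Groups were compared by Mann-Whitney U test.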

Mus musculus [15] = experiment: Decrease in SOX9 gene expression in DEN/CDAHFD-induced NASH C57BL/6 mouse model at 50 mg/kg, IP for 5 days a week by CHIP-qPCR assay; type: functional, organism-based; conditions: time 5.0 day; outline: as §3
Mus musculus [16] = experiment: Decrease in KRT7 gene expression in DEN/CDAHFD-induced NASH C57BL/6 mouse model at 50 mg/kg, IP for 5 days a week by CHIP-qPCR assay; type: functional, organism-based; conditions: time 5.0 day; outline: as §3
Mus musculus [17] = experiment: Decrease in NFkappaB2 gene expression in DEN/CDAHFD-induced NASH C57BL/6 mouse model at 50 mg/kg, IP for 5 days a week by CHIP-qPCR assay; type: functional, organism-based; conditions: time 5.0 day; outline: as §3
Huh-7.5.1 [18] = experiment: Inhibition of Histone acetyltransferase in human Huh7.5.1 cells assessed as hepatitis C virus-induced NFkappaB mRNA level measured after 72 hrs; type: cell-based
Outline: (§4)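 Huh7.5.1 cells differentiated with dimethyl sulfoxide, then infected with HCV until they expressed the poor-prognosis status of the prognostic liver signature. Infected cells were then incubated with chromatin modifier/reader inhibitors. Concentrations were chosen as non-toxic from MTT viability tests on non-infected differentiated cells at 72 h (n=3, viability relative to untreated cells).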

Huh-7.5.1 [19] = experiment: Inhibition of Histone acetyltransferase in human Huh7.5.1 cells assessed as hepatitis C virus-induced EGF mRNA level measured after 72 hrs; type: cell-based; outline: as §4

Question: With `CC1=NN(c2ccc(C(=O)O)cc2)C(=O)/C1=C\c1ccc(-c2cc(C)c(C)cc2[N+](=O)[O-])o1` as the compound, how does the inhibition (Huh-7.5.1 [1]) read?
Answer: inactive

Question: `Cc1sc2c(c1C)C(c1ccc(Cl)cc1)=N[C@@H](CC(=O)OC(C)(C)C)c1nnc(C)n1-2` was tested. Which inhibition (Mus musculus [2]) did it give?
Answer: Active

Question: And the Activity (Mus musculus [3])?
Answer: inactive

Question: And the inhibition (Mus musculus [4])?
Answer: Active

Question: What about the inhibition (Mus musculus [5]) of the same compound?
Answer: Active

Question: What about the inhibition (Mus musculus [6]) of the same compound?
Answer: Active

Question: What about the inhibition (Mus musculus [7]) of the same compound?
Answer: Active

Question: What about the inhibition (Mus musculus [8]) of the same compound?
Answer: Active

Question: And the inhibition (Mus musculus [9])?
Answer: Active

Question: And the inhibition (Mus musculus [10])?
Answer: Active

Question: And the inhibition (Mus musculus [11])?
Answer: Active

Question: What about the inhibition (Mus musculus [12]) of the same compound?
Answer: Active

Question: What about the Activity (Mus musculus [13]) of the same compound?
Answer: inactive

Question: And the inhibition (Mus musculus [14])?
Answer: Active

Question: What about the inhibition (Mus musculus [15]) of the same compound?
Answer: Active

Question: What about the inhibition (Mus musculus [16]) of the same compound?
Answer: Active

Question: And the inhibition (Mus musculus [17])?
Answer: Active

Question: Which inhibition (Huh-7.5.1 [18]) does the source give for `COc1cc(/C=C/c2cc(/C=C/c3ccc(O)c(OC)c3)n(-c3ccc(C(=O)O)cc3)n2)ccc1O` here?
Answer: Active

Question: And the inhibition (Huh-7.5.1 [19])?
Answer: Active

Question: What about the inhibition (Huh-7.5.1 [1]) of the same compound?
Answer: inactive
